Reference: the EternaBench riboswitch data

Tested on: MS2 coat protein
Assay: apparent Kd, MS2 coat protein; higher = weaker binding; RNA-MaP array; FMN 200 µM where present
Outline: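 In 100 mM Tris-HCl pH 7.5, 80 mM KCl, 4 mM MgCl2, BSA, DTT, yeast tRNA and Tween-20, SNAP-549-labelled MS2 coat protein was titrated from 0.7 or 1.5 nM, doubling to 3 µM, over designs transcribed by stalled E. coli RNA polymerase on Illumina sequencing-chip clusters. This was done first without ligand, then with ligand held constant. After green signal was normalised to red-channel RNA signal and control-cluster median Fmax, the apparent Kd was taken as the median of filtered per-cluster binding-curve fits.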

[1] = designed as: ON switch for flavin mononucleotide, no ligand
[2] = ligand present: flavin mononucleotide, designed as: ON switch for flavin mononucleotide
[3] = designed as: OFF switch for flavin mononucleotide, no ligand
[4] = ligand present: flavin mononucleotide, designed as: OFF switch for flavin mononucleotide

Row | Sequence | apparent Kd [1] [nM] | apparent Kd [2] [nM] | apparent Kd [3] [nM] | apparent Kd [4] [nM]
1 | UGUUGUAUUACAGGAUAUCUAUUAUUUAUAUUUAGAGAAGGGUAUUCACAUGAGGAUCACCCAUGUAUAUACGAGGAAGUUGUG | 52.1 | 54 |  | 
2 | CUCAGCUCGUGAGGAUAUACAACACUGCUUCGGCAGUGUAUUAAGAUCACAUGAGGAUCACCCAUGUAGAAGGCACGAGCUGAU |  |  | 14.3 | 246
3 | AAGUUGACAGGAUAUACUUGGGCAACUUAUAUACUAAUAUAACAUGAGGAUCACCCAUGUAGAAGGGUCAGAAA |  |  | 54 | 72.5
4 | CAGCGUACCAGAGGAUAUGAUUGUGGGUAAAGAGCGCUUAGGUGGCUACAUGAGGAUCACCCAUGUCAGAAGGCUGGAGUUCAA |  |  | 279 | 129
5 | AGAGAUACGCUCGUCGGACACCGACAUGAGGAUCACCCAUGUAGAAGGCGAUGCGCAACUCGCAUUGAGGAUAUAUAAUGCAGC |  |  | 6 | 5.74
6 | GUCAUGUCAGGAUAUGCUUAUGAUGGGUGCUCAGACAUGAUGCAGAAGGGACAUGAGGAUCACCCAUGUACUGU |  |  | 62.5 | 62.5
7 | CGUUAUGAUAGAGGAUAUGUAAUACAUGAGGAUCACCCAUGUCACAUGGACAUUGUUUCUAAUUUACAGAAGGCUAUCCUUUCG |  |  | 20.3 | 16.3
8 | GGGUCCAUCGGAGGAUAUCAUGUAAAUACAUGAGGAUCACCCAUGUCGAUGGAGACAUCGGAGAUUGAGAAGGCCGAUGUACCG | 209 | 10.5 |  | 
9 | GUAGUCAGUAAUGAAAGCCCGGGCGCAGAAGGCCAGACACAUGAGGAUCACCCAUGUAUCCCUAUGGAGGAUAUGUGUCACGUG | 113 | 30.5 |  | 
10 | AACAGUCUGGAGGAUAUGCUGGAUGAAUAUCUGGCAGAAGGCUGGACAUGAGGAUCACCCAUGUAAAUACUACC |  |  | 27.1 | 54.5
11 | GGAUAGGACAUAGGAUAUACGUGCUAGAGAUACUAGCAAAAUUUCCUCACAUGAGGAUCACCCAUGUAGAAGGCUGUCCUAUCG |  |  | 6.73 | 24.5
12 | GUAAUACAUGAGGAUCACCCAUGUCAAUGUAGUCGAGGAUAUGGGUAGCUAUGAGGCUUACUAGAAGGCGACGAGC | 210 | 39.3 |  | 
13 | UCGUAUACACAAGGAUAUCAAUGAUUUGUGGAUCCUACAUGAGGAUCACCCAUGUUUUUAUAUUUUGAGAAGGUGUAGUGUCUU | 417 | 608 |  | 
14 | UGGUCAUCAUCAGGAUAUUAACGUGGGCUACAUUAAGAAGGGAUAGUGGGAGAGGAAGUGAAACAUGAGGAUCACCCAUGUUGU | 13.5 | 11.3 |  | 
15 | GGGUGACAUGAGGAUCACCCAUGUCAGGAUAUGGGCUCGGGCUCGAAAGGGCUCGGGCUCAGAAGGGACUGCCC |  |  | 56 | 170
16 | UCAUCAACGGGCGGGUCGGUUGGACAUGAGGAUCACCCAUGUAGAAGGACCGGUGGGCUCCGGCGGUAGGAUAUACAUUUGGUG |  |  | 8.14 | 13.3
17 | GUCUGCUCGUGAGGAUAUACAACACUGCUUCGGCAGUGUAUUAAGAUCACAUGAGGAUCACCCAUGUAGAAGGCACGAGCUGAU |  |  | 14.1 | 252
18 | CUUUAGCUAGGAUAUACAUGAGGAUCACCCAUGUUAGCGGUCCAUUGGGCCGCGGGUUGUAGAAGGAGCAUUAA |  |  | 30.8 | 56.8
19 | AACACAACAUGAAACAUGAGGAUCACCCAUGUUGUUUGUAAUCAGGAUAUGAUCUCAAGAAUGAAUUAGAAGGGAUAGGGAGGG | 35.8 | 47.1 |  | 
20 | UGCAUUACUUAGAAGGGAUAUAUAUAAUUUUAAUCAGGAUAUAGAUACAAUACAACAUGAGGACAUGAGGAUCACCCAUGUAUU | 19.9 | 14 |  | 
21 | CCCGUGUGUUAAGGAUAUGGCAGGCGCGUUGAACCAGAAGGUAGCACAUGAGGAUCACCCAUGUGAAUGCUCACGAAUCGAGCG |  |  | 31.3 | 26.8
22 | CUUCAGUCAGGAUAUGUUAAUCUCGCCACUCCGCGAACCGGACAGAAGGGACAUGAGGAUCACCCAUGUUAAAC |  |  | 30.4 | 19.5
23 | CGCAACUCAGAUCUGUUAAACAUGAGGAUCACCCAUGUAUUGAGAAGGAGGAAGAAGAGAGAUUCCUAGGAUAUCAGAGUUGCG |  |  | 6.62 | 6.98
24 | GGAAAUCAUGUAGGAUAUGCAUGGCGAAGCUACGCAGAAGGACAUGAGGAUCACCCAUGUUCUAGCUACCGAGUUCGGUGGCAA |  |  | 21.6 | 114

Row | Sequence | apparent Kd [1] [nM] | apparent Kd [2] [nM] | apparent Kd [3] [nM] | apparent Kd [4] [nM]
25 | GCGAUUUUGUAAGGAUAUACUCUGUGAUGAAGAGUAGAAGGUACUUACAUGAGGAUCACCCAUGUUUAACGAGAUACUAAUCGU | 42.1 | 21.2 |  | 
26 | UUAUACUGAGAGAAGGUUCAAACUACAUAUUGCAUACAUGAGGAUCACCCAUGUUGGUGAAUAAGAAAGGAUAUUUUACUGUAU |  |  | 39.2 | 27.9
27 | GUUAUUGACAAGAAGGCAUACAUGAGGAUCACCCAUGUUCUACAUGGAUAAUGAGGAUAUUGCCAAUACAUGAGGAUCACCCAG |  |  | 68.3 | 77.5
28 | UGUUGUAUUACAGGAUAUCUAUGGUUUUUAUUUAGAGAAGGGUAUUCACAUGAGGAUCACCCAUGUAUAUACGAGGAAGUUGUG | 57.5 | 63.7 |  | 
29 | CUGCUGGAGCUUUGCUCUAGUCGUACAUGAGGAUCACCCAUGUAGGAUAUGGUAGGCUUUGCUUACUAGAAGGAUAGAGUGGUC |  |  | 76.4 | 32.8
30 | AGAAUAAACCAGAAGGCGUAGAUACAUGAGGAUCACCCAUGUAUACUUGCGAGGAUAUGGAUGAUUCAAGUGCGUUUCGUAGCA | 6.06 | 4.23 |  | 
31 | AGCCAACAUGAGGAUCACCCAUGUCUACAGGAUUAAGGAUAUGGGCAGGGCUUCCCUGCACUAGAAGGUGAUCGAA | 153 | 214 |  | 
32 | CGGUGCUGAGGAUAUACAUGAGGAUCACCCAUGUGUGCCAGCUAGAAGACUGGCACUUGUAGAAGGCAGUACUG |  |  | 11.4 | 20.5
33 | GCACGGUAAGUGAGGAUAUACCUCUGGAUACAGAGGUAGAAGGCACAUGAGGAUCACCCAUGUUCCAGCCGUGC |  |  | 17.9 | 74.8
34 | AAUCCACAUGAGGAUCACCCAUGUCAGGAUAUCGCGCGCGCGUUUUCGGUCUUUCGCGCGAGAAGGGACGGCUG |  |  | 17.7 | 23.5
35 | ACAUGAGGAUCACCCAUGUCUUUAUCCGAUUCUUCAUUUACGUAGGAUAUCGUCUAUACUAUCAUCGAGAAGGACGUUCUUUAA | 17.6 | 15.9 |  | 
36 | UGUGUCUGUAGAGGAUAUCCGGGCGUUCGGCUAGGAGAAGGCUGCAACACAUGAGGAUCACCCAUGUAGGUUGUGUCUCUCUAC |  |  | 5.05 | 8.48
37 | UUAUUGGGACAGAAGGGCAUUUACAUGAGGAUCACCCAUGUUCAUCAUUGCAGGAUAUGUAUUACAUGAGGAUCAUCUAUGUUA | 259 | 36.9 |  | 
38 | UCGUGAAGGACAGGAUAUGGACAUGAGGAUCACCCAUGUACAUGGGAUUAUAUACUGAAUUUAUACUAGAAGGGUUACAUAAAU |  |  | 31.7 | 19.8
39 | AACGAAGAGGAGAAGGGUGAUGGGUCCUCAUGACCCGGAGGGCCGCGGCACAGGAUAUCCAUGUCACAUGAGGAUCACCCAUGU | 123 | 18.5 |  | 
40 | GUGGCCUAGGCACAGGAUAUGUUUCUCGUAACAUGAGGAUCACCCAUGUGCCUUUGAGAUUUUAUGCAGAAGGGUGCACGCCACG | 488 | 24.3 |  | 
41 | UUUUAACAUGAGGAUCACCCAUGUGAGGAUAUCGAAAUUUAUAUUAAUAUUAUUAUUUCGAGAAGGCACAUUUU |  |  | 136 | 137
42 | AGGAGACAUGAGGAUCACCCAUGUGCACGGUGAAGAGGAUAUGUGCGUGGAGAGACACGGACAGAAGGCUUAAGAA | 65.3 | 33 |  | 
43 | CCACGGUAUGUAGGAUAUGCAUAGCAUUGCUAUGCAGAAGGACAUGAGGAUCACCCAUGUAUGUAUUCCAUACUAAUCCCGUGU |  |  | 6.29 | 5.9
44 | AAAUCACAUGAGGAUCACCCAUGUGAGGAUAUGAUACUAUGUACUUCGGUACAUAGUAUCAGAAGGCAUAUGGA |  |  | 23 | 35.9
45 | CGUUCACAUGAGGAUCACCCAUGUCAGAUUUGGUCAGGAUAUGGUCUGCUUCCGCUAUUGCCAGAAGGGACUUUUG | 28.9 | 22.7 |  | 
46 | UGUAAAUUAUUAAGUAAUUAGGCGAAGGAUAUAUAACAUGAGGAUCACCCAUGUACUAAAUUGAAGUAGAAGGUUGAGCAUUUC | 16.5 | 14.6 |  | 
47 | GACUGCUGAGGAUAUACAUGAGGAUCACCCAUGUGCUUCAGUAUCGAAAGAUGCAUGGGUAGAAGGUGGUAGUC |  |  | 70.6 | 54.4
48 | GGGUACAUCGGAGGAUAUCAUGUAAAUACAUGAGGAUCACCCAUGUCGAUGGAGACAUCGGAGAUGGAGAAGGCCGAUGUACCG | 538 | 102 |  | 
